Bioassay records deposited in PubChem by Broad Institute.
Rows were chosen to be rich in hits. Some 3.5% of all compounds tested hit in one or more screens of this group.
MITF TRPM1 HTS: MITF TRPM1 promoter activation in melanoma cells; SK-MEL-5 TRPM1-promoter luciferase, 24 h; % of positive control, neutral wells = 0; activation, % at 12.5 µM; actives 0.75% (n = 300,000);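 active = mean activation of at least 80% with every replicate also reaching 80%; inconclusive = mean reaches 80% but some replicate falls short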;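 note: 0% = neutral control wells and 100% = parthenolide positive control wells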
Cneo AK release: causes C. neoformans cell lysis. adenylate kinase release luminescence, 4 h; normalised: neutral wells 0, clomiphene wells 100. lysis activity, % at 15 µM. actives 0.2% (n = 360,000). AID 651654;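 active = mean lysis activity across replicates of at least 80%, whatever share of replicates individually reach that level; inactive = mean lysis activity below 80%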
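Material – Cryptococcus neoformans yeast cells · Quantity – 5 × 10^6 yeast cells/mL · Buffer or medium – YPD medium · Compound – single dose · Timing – 4 h static compound exposure, 37 °C, read 1 h post-reagent · Signal – adenylate kinase release luminescence · Read-out basis – lysis from increased AK signal · Benchmarks – Clomiphene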
Wnt bcat act: Wnt/beta-catenin pathway activation; Wnt/beta-catenin reporter cell assay, activator, plate reader; activation, % at 9.35 µM; actives 1.2% (n = 300,000); in the data active = activation above about 30%, passing the limit was not always enough; inconclusive = no clear call, values can overlap the other calls;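 note: 0% = neutral control wells and 100% = positive control wells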
ERAP1 inh: inhibitors of human ERAP1 aminopeptidase. actives 0.15% (n = 340,000). inhibition, % at 10.7 µM. AID 652197. Q9NZ08. recombinant ERAP1, Leu-AMC fluorescence, 60 min;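 active = mean replicate inhibition of at least 30%, or all replicates individually reaching that 30% level; inactive = mean below 30% and not every replicate reaching it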;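 note: 0% = neutral control wells and 100% = L-leucinethiol positive control wells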
Target sequence (Q9NZ08 whole entry, looked up): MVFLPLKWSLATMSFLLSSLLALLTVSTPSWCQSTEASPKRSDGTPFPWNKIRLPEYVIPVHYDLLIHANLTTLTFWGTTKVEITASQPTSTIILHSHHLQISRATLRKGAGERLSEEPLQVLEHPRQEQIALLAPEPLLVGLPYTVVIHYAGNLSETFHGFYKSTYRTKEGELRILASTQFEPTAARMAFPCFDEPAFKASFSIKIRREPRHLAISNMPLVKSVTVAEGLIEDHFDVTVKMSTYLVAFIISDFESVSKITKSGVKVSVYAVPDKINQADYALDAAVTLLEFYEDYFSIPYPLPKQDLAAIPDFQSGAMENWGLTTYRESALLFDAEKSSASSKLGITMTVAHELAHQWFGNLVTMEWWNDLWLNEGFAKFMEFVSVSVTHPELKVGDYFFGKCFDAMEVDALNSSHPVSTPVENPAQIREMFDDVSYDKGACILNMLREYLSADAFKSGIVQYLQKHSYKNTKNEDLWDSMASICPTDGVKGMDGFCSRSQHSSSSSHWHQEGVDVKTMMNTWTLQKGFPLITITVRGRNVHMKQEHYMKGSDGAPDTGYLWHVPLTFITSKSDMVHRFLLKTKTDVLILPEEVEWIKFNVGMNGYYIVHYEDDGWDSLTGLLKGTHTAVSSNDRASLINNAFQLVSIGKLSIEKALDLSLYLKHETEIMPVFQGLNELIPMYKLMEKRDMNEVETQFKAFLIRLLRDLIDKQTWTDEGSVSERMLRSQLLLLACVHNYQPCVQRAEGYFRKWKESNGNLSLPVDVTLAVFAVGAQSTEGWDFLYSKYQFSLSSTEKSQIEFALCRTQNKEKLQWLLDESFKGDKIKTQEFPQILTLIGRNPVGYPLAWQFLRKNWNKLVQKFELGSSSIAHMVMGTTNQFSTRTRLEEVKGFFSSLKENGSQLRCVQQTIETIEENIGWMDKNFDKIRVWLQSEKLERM
Env fusion inh: inhibitors of HIV Env-mediated cell fusion | AID 651610 | inhibition, % at 12.3 µM | HeLa-JRFL Env/CEM21 cell fusion, luciferase | actives 1.1% (n = 360,000);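 active = mean replicate inhibition score of at least 50 and every replicate individually at or above 50; inconclusive = only one of the two criteria met; inactive = mean below 50 and not all replicates reaching 50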;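 note: 0% = plate neutral controls and 100% = maraviroc near 300 nM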
esBAF inh: SWI/SNF esBAF complex inhibition; reporter increase, % at 12.5 µM; actives 2% (n = 350,000); mouse ES cells, Bmi1-luciferase knock-in reporter, 24 h; 100% = twice the neutral-well signal; in the data active = activation above about 40%; inconclusive = no clear call, values can overlap the other calls;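 note: 0% = median of the plate's neutral control wells and 100% = double that signal; a rise in the Bmi1 reporter signal indicates esBAF inhibition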
* = called active by the depositor; [ ] = dose if it differs, or a comment.

Screening CCn1c(SCC(=O)NC(=O)NC(C)(C)C)nc2ccccc21 returned MITF TRPM1 HTS 4, ERAP1 inh 16, Env fusion inh 8 and esBAF inh -3.
CC1(C)CC(=O)c2sc(NC(=O)c3ccco3)nc2C1 was read as Cneo AK release 4, Wnt bcat act 5, ERAP1 inh 3, Env fusion inh -18 and esBAF inh 24.
Screening C[C@@H]1CN([C@H](C)CO)C(=O)c2cc(C3=CCCC3)cnc2O[C@@H]1CN(C)C(=O)c1cccnc1 returned Cneo AK release -5, ERAP1 inh 2, Env fusion inh -7[16.7 µM] and esBAF inh -2.
Screening CC1(CCC(=O)O)C(=O)CCC2C1CCC1(C)C2CCC1(C)O (centres undefined) returned MITF TRPM1 HTS 8, Cneo AK release 0, Wnt bcat act 33*, ERAP1 inh -7, Env fusion inh 1 and esBAF inh -3.
`Cc1csc(NC(=O)Cc2c(F)cccc2Cl)n1` gave Cneo AK release -5, Wnt bcat act 22, ERAP1 inh 4, Env fusion inh -25 and esBAF inh 62*.
Cc1ccc(Nc2nc(C(=O)N3CCC(C(=O)NC(C)C)CC3)cs2)cc1 was read as MITF TRPM1 HTS 10, Cneo AK release -3, Wnt bcat act 58*, ERAP1 inh -1 and Env fusion inh 4.
`Cc1nc(NC(=O)c2ccc(Br)o2)ccc1Br` gave MITF TRPM1 HTS 21, Cneo AK release -3, Wnt bcat act 0, ERAP1 inh 0 and Env fusion inh -35.
CCOc1ccc(NC(=O)c2cccc3ccccc23)cc1 was read as Cneo AK release 3, Wnt bcat act 3, ERAP1 inh 3, Env fusion inh -24 and esBAF inh 43*.
`CCc1nc2oc3ccccc3c(=O)c2c(=O)n1-c1ccccc1` gave MITF TRPM1 HTS 35, Cneo AK release -2, Wnt bcat act 53*, Env fusion inh -225 and esBAF inh 30.
For Cc1ccccc1NC(=O)c1cnn(-c2ccccc2)c1C the results were MITF TRPM1 HTS 64, Cneo AK release -1, Wnt bcat act inconclusive, ERAP1 inh 5, Env fusion inh -3 and esBAF inh 75*.
For C[C@@H]1CN([C@@H](C)CO)C(=O)c2cccc(NS(=O)(=O)c3cn(C)cn3)c2O[C@@H]1CN(C)C the results were Cneo AK release -1, ERAP1 inh 1 and esBAF inh 0.
For C[C@@H]1CN([C@@H](C)CO)C(=O)c2cc(NC(=O)Cc3ccccc3)ccc2O[C@@H](C)CCCCO[C@@H]1CN(C)Cc1ccccc1 the results were Cneo AK release 1, ERAP1 inh 1, Env fusion inh 4[16.7 µM] and esBAF inh 2.
Screening S=C(c1ccc(-c2cccc(Cl)c2)o1)N1CCOCC1 returned MITF TRPM1 HTS 139*, Cneo AK release -3, Wnt bcat act -3, ERAP1 inh -3 and esBAF inh inconclusive.
Screening CC(C)(C)c1cc(C(=O)NNC(=O)c2ccc(C(F)(F)F)cc2)no1 returned MITF TRPM1 HTS 5, Wnt bcat act 49*, Env fusion inh -9 and esBAF inh 3.
For CCC(NC(=O)c1cc(COc2c(F)cccc2F)on1)c1ccncc1 (centres undefined) the results were MITF TRPM1 HTS 17, Cneo AK release -1 and esBAF inh 9.
Screening COc1ccccc1CC(=O)Nc1ccc2c(c1)OC1(CCCC1)O2 returned MITF TRPM1 HTS 53, Cneo AK release -5, Wnt bcat act -4, ERAP1 inh -1, Env fusion inh 0 and esBAF inh 52*.
Screening COc1ccc2c3c(n(C)c2c1)[C@H](CO)N(Cc1ccncc1)CC31CCN(C(=O)NC(C)C)CC1 returned ERAP1 inh 7.
Screening Cc1ccsc1C(=O)OCC(=O)N1CCc2ccccc2C1 returned MITF TRPM1 HTS 92*, Cneo AK release -7, Wnt bcat act 11, ERAP1 inh 1, Env fusion inh -63 and esBAF inh 57*.
COC(=O)[C@H]1[C@H](CO)[C@H]2Cn3c(ccc(C4=CCCCC4)c3=O)[C@H]2N1Cc1cccnc1 was read as ERAP1 inh 0 and Env fusion inh -45[16.7 µM].
For Cc1ccc(CNC(=O)c2ccc3c(=O)c(O)c(-c4ccc(C)cc4)[nH]c3c2)cc1 the results were MITF TRPM1 HTS -55, Cneo AK release -3, Wnt bcat act -5, ERAP1 inh 1, Env fusion inh 57* and esBAF inh -26.
`c1ccc(-c2csc(N3CCSCC3)n2)cc1` gave MITF TRPM1 HTS 58, Wnt bcat act 28, ERAP1 inh -1 and Env fusion inh -36.
O=C(COc1ncnc2cc(Cl)ccc12)c1ccc2c(c1)OCCO2 was read as MITF TRPM1 HTS 80, Cneo AK release -1, Wnt bcat act 55*, Env fusion inh -78 and esBAF inh 59*.
For COCc1cc(=O)[nH]c2cc(NC(=O)C3CC3)c(C)cc12 the results were MITF TRPM1 HTS -17, Cneo AK release -1, Wnt bcat act 50* and Env fusion inh 0.
For N#CC(C#N)=C(Nc1ccc(F)cc1)SCc1cccc(Br)c1 the results were MITF TRPM1 HTS -63, Cneo AK release -17, Wnt bcat act -11, ERAP1 inh 18 and Env fusion inh 65*.
For Cc1cccc(NC(=O)Cn2nnc3ccccc32)c1 the results were MITF TRPM1 HTS 55, Cneo AK release 2, Wnt bcat act 8, ERAP1 inh -3, Env fusion inh -6 and esBAF inh 63*.
`Cc1cc(C(=O)CSc2ccc(F)cc2)cc(C)c1O` gave MITF TRPM1 HTS 66, Cneo AK release -18, Wnt bcat act 11, ERAP1 inh 2, Env fusion inh -27 and esBAF inh 56*.
`CN(C)CCCNC(=O)c1cc2sc3ccccc3c2s1` gave MITF TRPM1 HTS 18, Wnt bcat act 24, ERAP1 inh 17 and Env fusion inh -3.
`Cc1c(CC(=O)NCC(C)C)c(=O)oc2cc3c(cc12)CCC(C)(C)O3` gave MITF TRPM1 HTS 20, Cneo AK release -2, Wnt bcat act 4, ERAP1 inh 1, Env fusion inh -3 and esBAF inh 27.
For Cc1cnc(NC(=O)/C=C/c2ccc(Br)o2)s1 the results were MITF TRPM1 HTS 29, Cneo AK release 9, Wnt bcat act 9, ERAP1 inh -7, Env fusion inh -3 and esBAF inh 32.
COc1ccc(CN2[C@H](CO)[C@@H]3c4ccccc4N(C(=O)c4ccccc4)C[C@@H]32)cc1 was read as Cneo AK release -4, ERAP1 inh -2 and esBAF inh -2.
For O=C(N/N=C/c1ccccc1[N+](=O)[O-])c1cccs1 the results were Cneo AK release 6, Wnt bcat act 45*, ERAP1 inh 1 and Env fusion inh -27.
